# Screening data (PubChem)
# ASAP1 inh = inhibitors of human ASAP1 ArfGAP activity, primary screen, biochemical, fluorescence polarization | actives 0.19% (n = 360,000) | ASAP1-stimulated ARF1 GTP hydrolysis, GDP FP detection | inhibition, % at 16.5 µM | Arf-GAP with SH3 domain, ANK repeat and PH domain-containing protein 1 (Homo sapiens), …; in the data active means inhibition above about 25%;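 further: 0% = vehicle with enzyme and substrate and 100% = no enzyme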
# FGF22 binding = binders of human FGF22 protein, primary screen, FGF22 synaptogenesis inhibitor project, biophysical, thermal shift, single point; recombinant FGF22 thermal shift, SYPRO orange fluorescence; percent of sucrose octasulfate shift, DMSO zero; activity (Tm shift, normalised), % at 9.99 µM; Fibroblast growth factor 22 (Homo sapiens), Q9HCT0; AID 651658, 2012; actives 1.5% (n = 340,000);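 active means mean Tm shift, scaled 0 neutral to 100 positive control, at about 1.3% or above, every replicate too, limit read from the data; inconclusive means no clear call, values can overlap the other calls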
# Target sequence (Q9HCT0 whole entry, looked up): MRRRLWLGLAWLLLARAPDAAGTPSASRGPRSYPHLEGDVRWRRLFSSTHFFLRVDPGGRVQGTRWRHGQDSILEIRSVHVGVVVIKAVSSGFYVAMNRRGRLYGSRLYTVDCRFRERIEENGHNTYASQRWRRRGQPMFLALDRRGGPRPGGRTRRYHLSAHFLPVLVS
# ARFGAP1 inhibitor = inhibitors of rat ARFGAP1 GAP activity, primary screen, biochemical, fluorescence polarization, GDP tracer. inhibition, % at 16.5 µM. ADP-ribosylation factor GTPase-activating protein 1 (Rattus norvegicus), Q62848. actives 0.26% (n = 360,000). Arfgap1-stimulated ARF1 GTP hydrolysis, GDP FP detection;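 active means inhibition above a per-plate limit, mean inhibition of low control wells plus 3 SD, cut at about 25% in these data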;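 further: 0% = DMSO wells with enzyme and 100% = wells lacking Arfgap1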
# Target sequence (Q62848 1-136 limits assumed): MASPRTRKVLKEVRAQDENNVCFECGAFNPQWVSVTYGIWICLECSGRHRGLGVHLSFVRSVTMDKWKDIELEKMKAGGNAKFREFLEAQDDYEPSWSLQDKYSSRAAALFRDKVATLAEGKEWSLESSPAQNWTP
#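 Material: truncated rat Arfgap1 GAP domain; Incubation: compound-enzyme preincubation 20 min, reaction 120 min, detection 60 min, 25 °C; Read-out: percent inhibition of Arfgap1-stimulated GTP hydrolysis; Technique: FP, GDP Alexa 633 tracer displaced from anti-GDP antibody, 620/688 nm; Controls: No-Arfgap1 wells (100%) versus DMSO full-reaction wells (0%); Replication: single well per compound.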
# Rtt109 Vps75 = inhibitors of C. albicans Rtt109/Vps75 HAT, primary screen, biochemical, ThioGlo CoA-SH fluorescence, plate reader | Histone acetyltransferase RTT109 (Candida albicans (strain SC5314 / ATCC MYA-2876)), … | purified Rtt109/Vps75, 4 h | inhibition, % at 34.9 µM | actives 0.16% (n = 330,000) | AID 540336, 2011;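 active means inhibition of at least 50% in every replicate; inconclusive means best replicate reaches 50% inhibition but some replicates fall short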
# Efflux pump inh = inhibitors of Candida efflux pumps in yeast, primary screen, S. cerevisiae, Nile Red, multiplex | S. cerevisiae Candida pump triplex | actives 0.44% (n = 330,000) | AID 485275, 2010 | inhibition, % at 10 µM;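 active means plate passing quality check with inhibition over a set limit, or well fluorescence over plate mean plus 4 SD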;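 further: Nile Red retained in pooled yeast measured as flow cytometry median fluorescence; 0% = buffer negative control and 100% = Enniatin B positive control; higher means more Nile Red kept so more efflux inhibition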
# * marks the source's active call; other numbers are inactive results; ? = inconclusive; nt = no result shown. The list is not random: actives were taken first. Their share in the collection is about 1.9%.
SMILES,ASAP1 inh,FGF22 binding,ARFGAP1 inhibitor,Rtt109 Vps75,Efflux pump inh
COc1ccc2nc(N/C(N)=N/C(=S)Nc3ccc(C)c(C)c3)nc(C)c2c1,nt,nt,nt,nt,0
N#C/C(=C\c1ccncc1)c1nc2c(s1)CCCC2,9,0,-3,57*,0
Cc1ccc(N(O)C(=O)OCCNC(=O)Nc2ccccc2)cc1,-4,nt,3,0,0
Cc1cccc(OCC(=O)N/N=C2/SCC(=O)N2Cc2ccco2)c1,6,43*,2,-5,0
Cc1ccc(SCCC(=O)Nc2c(C)n(C)n(-c3ccccc3)c2=O)cc1,-16,nt,0,-4,0
CCC(=O)Nc1ccccc1C(=O)N1CCOCC1,4,nt,-2,-3,0
CCCNC(=O)N1C[C@@H](C)[C@@H](OC)CN(C)C(=O)c2cc(NC(=O)CCC)ccc2OC[C@H]1C,nt,0,nt,nt,nt
O=C(O)c1sc2cc(C(F)(F)F)cnc2c1-c1ccccc1,25*,nt,12,0,0
Clc1nnc(NC2CCCCC2)c(Cl)c1Cl,-7,43*,-11,nt,nt
Cc1cc(C)nc(SCC(=O)Nc2ncc(Cc3cccc(Cl)c3Cl)s2)n1,11,nt,-1,-1,0
O=C(CCCOc1ccccc1)Nc1cccc([N+](=O)[O-])c1,3,0,14,0,0
O=C(Nc1ccc(Cl)c(Cl)c1)N[C@H]1CC[C@H](CCNC(=O)c2ccc(F)cc2)O[C@H]1CO,nt,0,nt,nt,nt
CCOc1ccc(CCNC(=O)COC(=O)c2cc(S(=O)(=O)N3CCOCC3)ccc2F)cc1OCC,2,0,15,0,3
CCn1c(=O)cc(N2CCOCC2)[nH]c1=O,-5,43*,0,-1,0
Cc1cc(C)cc(N(CC(=O)O)S(=O)(=O)c2c(C)noc2C)c1,-17,0,3,4,0
C#CCOCCOCCOCCNc1nc(N2CCN(C(=O)[C@H](CCCN=C(N)N)n3cc(C(N)[C@@H](C)CC)nn3)CC2)nc(N2CCN(C(=O)[C@H](CCCCN)n3cc([C@@H](N)CC(N)=O)nn3)CC2)n1 (some centres not stated),-10,0,1,80*,0
Cc1ccc2nc(-c3cccs3)oc(=O)c2c1,9,43*,3,-7,0
CCN(CC)C(=S)SSC(=S)N(CC)CC,11,0,11,150*,0
S=C(Nc1ccc(Nc2ccccc2)cc1)Nc1ccccn1,2,43*,4,5,0
Cc1cc(/C=C2/C(=O)N(C)C(=S)N2C)ccc1N1CCCC1,2,43*,3,3,0
CC(C)C(C(=O)Nc1cccnc1)N1C(=O)c2ccccc2C1=O (configuration not stated),2,nt,-6,53*,0
Nc1nc2c(ncn2[C@@H]2O[C@H](CNS(=O)(=O)N3CCCC3)[C@@H](O)[C@H]2O)c(=O)[nH]1,8,0,-5,nt,nt
CC1(C)CC(NC(=S)NC2CC2)CC(C)(C)N1,3,43*,-4,-3,0
O=C(/C=C/c1ccccc1)Oc1cccc(C(=S)N2CCOCC2)c1,-4,0,-5,nt,0
CC(c1ccon1)N(C)C(=O)CCc1nnc(C2(c3ccc(Cl)cc3)CCC2)o1 (configuration not stated),6,43*,16,10,0
SMILES,ASAP1 inh,FGF22 binding,ARFGAP1 inhibitor,Rtt109 Vps75,Efflux pump inh
FC(F)(F)c1cc(Cl)c2nnc(C(F)(F)Cl)n2c1,-10,0,2,-4,0
C[C@H]1CN([C@@H](C)CO)C(=O)c2cc(NS(=O)(=O)c3cn(C)cn3)ccc2O[C@H]1CN(C)S(=O)(=O)c1ccccc1,nt,1,nt,nt,nt
Cc1nc2sc(C)c(C)c2c(=O)o1,-23,nt,-8,10,0
C[C@@H]1CCC(=O)N(C[C@@H](C)CSc2ccc(Br)cc2)CC1,3,43*,-4,-7,0
CC1CCCCN1S(=O)(=O)c1ccc(C(=O)N(CCCN(C)C)c2nc3ccc(Br)cc3s2)cc1 (configuration not stated),-7,0,0,24,0
COc1ccc(CNC(=O)c2ccc(S(=O)(=O)N3CCOCC3)cc2)cc1,1,78*,8,-3,nt
Cc1ccccc1COc1ccc(/C=C(\C#N)C(N)=O)cc1,-2,44*,-15,-4,0
CN(CC(=O)NC1CC(C)(C)NC(C)(C)C1)S(=O)(=O)c1cc(Cl)ccc1Cl,-2,43*,-3,-33,0
Cc1cc(=O)c2ccccc2n1Cc1ccccc1,-12,44*,1,0,0
CCCC/C(O)=C1\C(=O)CC(C)(C)CC1=Nc1ccc(N)cc1,4,43*,10,-4,0
O=C(O)COc1ccc(Cl)cc1C1CCCCC1,23,43*,-2,-9,nt
CCOC(=O)CN1C(=O)C(O)(CC(=O)c2cccc(OC)c2)c2ccccc21 (configuration not stated),12,nt,26*,-12,0
Cc1ccccc1OCc1nc(-c2cccnc2)no1,2,46*,-7,0,0
CCn1cc(CN2N=C(C)CC2c2ccccc2)c(C)n1 (configuration not stated),-5,44*,-4,2,0
O=S1(=O)N=C(N/N=C/c2ccccn2)c2ccccc21,-15,nt,-6,-3,0
CC1=NN(c2ccccc2)C(=O)/C1=C\c1cn(CCC#N)nc1-c1ccc(Cl)cc1,9,44*,-2,7,0
COc1ccc(S(=O)(=O)NCCc2cn3cccc(C)c3n2)cc1OC,4,0,2,-7,0
COc1cccc(NC(=O)COC(=O)c2c(C)noc2C)c1,-6,1,5,-1,0
COCCNC(=O)NC(=O)CN1CCN(C(c2ccccc2)c2ccccc2)CC1,-5,43*,-4,12,0
COC(=O)C1=C(C)N(Cc2ccccc2)C(=NCc2ccccc2)N[C@H]1c1cccc(F)c1,6,45*,10,14,0
O=S(=O)(c1cccs1)N1CCCCN2[C@H](CO)[C@H](c3ccc(/C=C/c4ccccc4)cc3)[C@@H]2C1,nt,0,nt,nt,nt
Clc1ccccc1CN1CCN(CCCc2ccccc2)CC1,-2,43*,10,-8,nt
O=C(O)CCC(=O)Nc1ccc(C(=O)OCC(=O)c2ccc(Cl)cc2Cl)cc1,-3,43*,-14,1,0
